Measured values gathered from unrelated publications.
In brackets after ≈: the same amount, converted by molar mass.

SMILES | target or system | test | test system | conditions | measurement | result
CN(C[C@H](O)[C@@H](O)[C@H](O)[C@H](O)CO)C(=O)N[C@]12CCC(C)(C)C[C@H]1C1=CC[C@@H]3[C@@]4(C)CC[C@@H]5OC(C)(C)OC[C@@]5(C)[C@@H]4CC[C@@]3(C)[C@]1(C)CC2 | Leishmania mexicana | parasite growth, resazurin |  | 50 µM, amastigote | inhibition | 99%
CC(=O)OC1c2c(ccc3ccc(=O)oc23)OC(C)(C)C1OC(=O)C(C)(O)C(C)O (stereo not drawn) |  | tubulin polymerisation, inhibitor |  | 10 µM | inhibition | 33.8%
O=C(O)CN1C(=O)/C(=C/c2ccc(-c3ccc(N(c4ccccc4)c4ccccc4)cc3)cc2)SC1=S | Staphylococcus epidermidis | microbial killing, broth dilution | ATCC12228 |  | MBC | 7.8 µg/mL (≈ 14.9 µM)
C/C=C(/C)C(=O)O[C@@H]1[C@H](OC(C)=O)c2c(ccc3ccc(=O)oc23)OC1(C)C |  | tubulin polymerisation, inhibitor |  | 10 µM | inhibition | 24.8%
CC1(C)CC[C@]2(CO)CC[C@]3(C)C(=CC[C@@H]4[C@@]5(C)CC[C@@H]6O[C@H]([C@H](O)[C@@H](O)[C@H](O)CO)OC[C@@]6(C)[C@@H]5CC[C@]43C)[C@@H]2C1 | Leishmania mexicana | parasite growth, resazurin |  | 50 µM, amastigote | inhibition | 98.7%
O=C1NC(=S)N/C1=C\c1c2ccccc2c(-c2ccc(N(c3ccccc3)c3ccccc3)cc2)c2ccccc12 | Staphylococcus epidermidis | microbial killing, broth dilution | ATCC12228 |  | MBC | > 1000 µg/mL
COc1c2ccoc2cc2oc(=O)ccc12 |  | tubulin polymerisation, inhibitor |  | 10 µM | inhibition | 22.5%
CC1(C)CC[C@]2(NC(=O)N3CCCC3)CC[C@]3(C)C(=CC[C@@H]4[C@@]5(C)CC[C@H](O)[C@@](C)(CO)[C@@H]5CC[C@]43C)[C@@H]2C1 | Leishmania mexicana | parasite growth, resazurin |  | 50 µM, amastigote | inhibition | 99%
COC(=O)[C@]1(O)C[C@@H](O)[C@@H](O)[C@H](OC(=O)/C=C/c2ccc(O)c(O)c2)C1 |  | tubulin polymerisation, inhibitor |  | 10 µM | inhibition | 16.9%
COC(=O)[C@]12CCC(C)(C)C[C@H]1C1=CC[C@@H]3[C@@]4(C)CC[C@@H]5O[C@H]([C@H](O)[C@@H](O)[C@H](O)[C@H](O)CO)OC[C@@]5(C)[C@@H]4CC[C@@]3(C)[C@]1(C)CC2 | Leishmania mexicana | parasite growth, resazurin |  | 50 µM, amastigote | inhibition | 100%
CC(=O)O[C@@H]1c2c(ccc3ccc(=O)oc23)OC(C)(C)[C@@H]1OC(=O)C1(C)OC1C (stereo partly drawn) |  | tubulin polymerisation, inhibitor |  | 10 µM | inhibition | 32.8%
O=C1NC(=S)S/C1=C\c1c2ccccc2c(-c2ccc(N(c3ccccc3)c3ccccc3)cc2)c2ccccc12 | Staphylococcus epidermidis | microbial killing, broth dilution | ATCC12228 |  | MBC | > 1000 µg/mL
CC[C@H](CC[C@@H](C)[C@H]1CC[C@H]2[C@@H]3CC=C4C[C@@H](O[C@@H]5O[C@H](CO)[C@@H](O)[C@H](O)[C@H]5O)CC[C@]4(C)[C@H]3CC[C@]12C)C(C)C |  | tubulin polymerisation, inhibitor |  | 10 µM | inhibition | 14.4%
c1ccc2cc(Cn3cc[n+](Cc4ccc5ccccc5c4)c3)ccc2c1 | HOP-92 | cell growth or viability, SRB |  |  | TGI | 1390 nM
CO[C@H]1O[C@H]([C@@H]2OC[C@@]3(C)[C@@H]4CC[C@]5(C)[C@H](CC=C6[C@@H]7CC(C)(C)CC[C@]7(C(=O)O)CC[C@]65C)[C@@]4(C)CC[C@@H]3O2)[C@@H](O)[C@H](O)[C@H]1O | Leishmania mexicana | parasite growth, resazurin |  | 50 µM, amastigote | inhibition | 96.6%
O=c1cc(-c2ccc(O)c(O)c2)oc2cc(O)cc(O)c12 |  | tubulin polymerisation, inhibitor |  | 10 µM | inhibition | 26.2%
Cc1ccc(-c2nc3ccccc3s2)cc1NC(=O)c1cc([N+](=O)[O-])c(F)cc1F | Leishmania mexicana | parasite growth | J774.A1 | intracellular, amastigote | EC50 | 640 nM
CC1(C)CC[C@]2(C(=O)O)CC[C@]3(C)C(=CC[C@@H]4[C@@]5(C)CC[C@@H]6OCOC[C@@]6(C)[C@@H]5CC[C@]43C)[C@@H]2C1 | Leishmania mexicana | parasite growth, resazurin |  | 50 µM, amastigote | inhibition | 97.5%
Cc1cc(Cl)c(Cl)cc1NC(=O)c1cc([N+](=O)[O-])c(F)cc1F | Leishmania mexicana | parasite growth | J774.A1 | intracellular, amastigote | EC50 | 340 nM
O=C1NC(=S)N/C1=C\c1ccc(-c2ccc(N(c3ccccc3)c3ccccc3)cc2)c2ccccc12 | Staphylococcus epidermidis | microbial killing, broth dilution | ATCC12228 |  | MBC | > 1000 µg/mL
Cc1ccc(-c2nc3ccccc3s2)cc1NC(=O)c1cc([N+](=O)[O-])ccc1O | Leishmania mexicana | parasite growth | J774.A1 | intracellular, amastigote | EC50 | > 10000 nM
O=C1NC(=S)S/C1=C\c1ccc(-c2ccc(N(c3ccccc3)c3ccccc3)cc2)cc1 | Staphylococcus epidermidis | microbial killing, broth dilution | ATCC12228 |  | MBC | 250 µg/mL (≈ 538 µM)
Cc1ccc(-c2nc3ccccc3s2)cc1NC(=O)c1cc([N+](=O)[O-])ccc1Cl | Leishmania mexicana | parasite growth | J774.A1 | intracellular, amastigote | EC50 | > 10000 nM
C[C@H](O)[C@H](O)[C@@H](O)[C@@H](O)[C@@H]1OC[C@@]2(C)[C@@H]3CC[C@]4(C)[C@H](CC=C5[C@@H]6CC(C)(C)CC[C@]6(C(=O)O)CC[C@]54C)[C@@]3(C)CC[C@@H]2O1 | Leishmania mexicana | parasite growth, resazurin |  | 50 µM, amastigote | inhibition | 100%
